Assay results from ChEMBL document CHEMBL1158565, “Antagonism of 4-substituted 1,4-dihydropyridine-3,5-dicarboxylates toward voltage-dependent L-type Ca2+ channels Ca V 1.3 and Ca V 1.2” (Bioorg Med Chem, 2010).

What was measured:
[1] = target: Voltage-dependent L-type calcium channel subunit alpha-1D (Rattus norvegicus) (UniProt P27732); assay: Antagonist activity at rat Cav1.3 expressed in HEK293 cells assessed as inhibition of voltage pulse-induced calcium current at 100 nM by whole-cell patch-clamp recording
Voltage-dependent L-type calcium channel subunit alpha-1D (Rattus norvegicus), sequence (P27732 whole entry, the tested form may be a part): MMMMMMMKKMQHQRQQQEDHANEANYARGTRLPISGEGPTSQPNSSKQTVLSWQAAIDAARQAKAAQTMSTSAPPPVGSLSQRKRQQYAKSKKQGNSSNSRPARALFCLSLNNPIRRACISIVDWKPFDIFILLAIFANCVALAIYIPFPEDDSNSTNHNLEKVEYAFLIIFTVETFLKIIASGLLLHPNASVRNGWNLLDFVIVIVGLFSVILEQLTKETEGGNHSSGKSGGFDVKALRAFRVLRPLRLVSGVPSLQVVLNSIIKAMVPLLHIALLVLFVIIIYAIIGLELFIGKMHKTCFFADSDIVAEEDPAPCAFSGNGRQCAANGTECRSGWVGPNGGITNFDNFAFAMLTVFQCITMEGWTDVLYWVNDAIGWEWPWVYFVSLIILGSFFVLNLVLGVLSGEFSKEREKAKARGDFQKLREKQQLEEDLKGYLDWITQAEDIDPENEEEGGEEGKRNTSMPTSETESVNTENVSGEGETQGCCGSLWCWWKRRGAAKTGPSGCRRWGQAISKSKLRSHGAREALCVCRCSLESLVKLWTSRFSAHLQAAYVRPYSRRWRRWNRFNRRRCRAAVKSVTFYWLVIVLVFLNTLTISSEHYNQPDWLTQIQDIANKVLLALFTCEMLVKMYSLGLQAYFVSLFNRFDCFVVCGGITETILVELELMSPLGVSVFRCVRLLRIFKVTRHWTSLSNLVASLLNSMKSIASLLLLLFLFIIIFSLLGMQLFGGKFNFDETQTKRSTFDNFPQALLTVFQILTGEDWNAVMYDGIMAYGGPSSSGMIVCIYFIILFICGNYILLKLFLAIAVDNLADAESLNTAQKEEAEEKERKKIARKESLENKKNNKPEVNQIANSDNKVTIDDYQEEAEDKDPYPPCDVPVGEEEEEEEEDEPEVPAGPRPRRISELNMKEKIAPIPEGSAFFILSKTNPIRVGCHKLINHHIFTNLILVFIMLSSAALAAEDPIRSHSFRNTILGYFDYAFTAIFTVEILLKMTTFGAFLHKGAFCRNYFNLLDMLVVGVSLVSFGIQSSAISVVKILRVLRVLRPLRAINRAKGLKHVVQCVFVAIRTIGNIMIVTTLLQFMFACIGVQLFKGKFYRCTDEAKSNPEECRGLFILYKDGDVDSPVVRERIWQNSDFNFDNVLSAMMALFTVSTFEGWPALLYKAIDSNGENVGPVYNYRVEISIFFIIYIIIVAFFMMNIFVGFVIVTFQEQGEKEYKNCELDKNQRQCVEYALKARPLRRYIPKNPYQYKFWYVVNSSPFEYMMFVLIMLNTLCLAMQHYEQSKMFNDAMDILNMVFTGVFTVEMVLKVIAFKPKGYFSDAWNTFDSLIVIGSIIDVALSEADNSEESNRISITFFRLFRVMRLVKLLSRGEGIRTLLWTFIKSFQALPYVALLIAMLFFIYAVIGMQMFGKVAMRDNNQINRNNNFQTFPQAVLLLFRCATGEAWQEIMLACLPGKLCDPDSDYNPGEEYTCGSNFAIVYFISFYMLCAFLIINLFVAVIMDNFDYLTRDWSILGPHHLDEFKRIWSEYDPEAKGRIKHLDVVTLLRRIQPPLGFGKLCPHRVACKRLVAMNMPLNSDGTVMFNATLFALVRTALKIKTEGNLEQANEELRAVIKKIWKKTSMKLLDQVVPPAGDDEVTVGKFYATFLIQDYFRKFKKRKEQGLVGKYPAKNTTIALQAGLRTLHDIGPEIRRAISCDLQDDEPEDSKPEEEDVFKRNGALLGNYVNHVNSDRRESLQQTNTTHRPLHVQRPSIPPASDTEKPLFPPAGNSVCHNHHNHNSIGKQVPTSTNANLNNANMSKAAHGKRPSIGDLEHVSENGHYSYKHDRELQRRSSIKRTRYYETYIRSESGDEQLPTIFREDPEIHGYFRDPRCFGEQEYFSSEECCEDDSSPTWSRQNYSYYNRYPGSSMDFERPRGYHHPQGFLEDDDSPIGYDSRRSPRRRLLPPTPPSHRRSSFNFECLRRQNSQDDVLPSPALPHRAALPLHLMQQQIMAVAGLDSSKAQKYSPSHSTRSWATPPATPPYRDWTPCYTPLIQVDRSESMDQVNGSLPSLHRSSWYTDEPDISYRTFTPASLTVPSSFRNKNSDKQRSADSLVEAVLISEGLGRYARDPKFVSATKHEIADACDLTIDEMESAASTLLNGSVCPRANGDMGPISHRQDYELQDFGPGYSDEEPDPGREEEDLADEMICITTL

[2] = Selectivity ratio of antagonist activity at rat Cav1.3 to antagonist activity at rabbit Cav1.2 at 100 nM; type: functional
In short: (§1)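 Percent inhibition of Cav1.3 current was divided by that of Cav1.2 at the same concentration. Currents were from whole-cell patch clamp in transiently transfected tsA201 cells: Ba2+ bath, pH 7.4, steps from -60 mV, about 22 °C.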

[3] = target: T1, Voltage-dependent L-type calcium channel subunit alpha-1C (Oryctolagus cuniculus, UniProt P15381); assay: Antagonist activity at rabbit Cav1.2 expressed in tsA201 cells assessed as inhibition of voltage pulse-induced calcium current at 100 nM by whole-cell patch-clamp recording
T1 sequence (P15381 whole entry): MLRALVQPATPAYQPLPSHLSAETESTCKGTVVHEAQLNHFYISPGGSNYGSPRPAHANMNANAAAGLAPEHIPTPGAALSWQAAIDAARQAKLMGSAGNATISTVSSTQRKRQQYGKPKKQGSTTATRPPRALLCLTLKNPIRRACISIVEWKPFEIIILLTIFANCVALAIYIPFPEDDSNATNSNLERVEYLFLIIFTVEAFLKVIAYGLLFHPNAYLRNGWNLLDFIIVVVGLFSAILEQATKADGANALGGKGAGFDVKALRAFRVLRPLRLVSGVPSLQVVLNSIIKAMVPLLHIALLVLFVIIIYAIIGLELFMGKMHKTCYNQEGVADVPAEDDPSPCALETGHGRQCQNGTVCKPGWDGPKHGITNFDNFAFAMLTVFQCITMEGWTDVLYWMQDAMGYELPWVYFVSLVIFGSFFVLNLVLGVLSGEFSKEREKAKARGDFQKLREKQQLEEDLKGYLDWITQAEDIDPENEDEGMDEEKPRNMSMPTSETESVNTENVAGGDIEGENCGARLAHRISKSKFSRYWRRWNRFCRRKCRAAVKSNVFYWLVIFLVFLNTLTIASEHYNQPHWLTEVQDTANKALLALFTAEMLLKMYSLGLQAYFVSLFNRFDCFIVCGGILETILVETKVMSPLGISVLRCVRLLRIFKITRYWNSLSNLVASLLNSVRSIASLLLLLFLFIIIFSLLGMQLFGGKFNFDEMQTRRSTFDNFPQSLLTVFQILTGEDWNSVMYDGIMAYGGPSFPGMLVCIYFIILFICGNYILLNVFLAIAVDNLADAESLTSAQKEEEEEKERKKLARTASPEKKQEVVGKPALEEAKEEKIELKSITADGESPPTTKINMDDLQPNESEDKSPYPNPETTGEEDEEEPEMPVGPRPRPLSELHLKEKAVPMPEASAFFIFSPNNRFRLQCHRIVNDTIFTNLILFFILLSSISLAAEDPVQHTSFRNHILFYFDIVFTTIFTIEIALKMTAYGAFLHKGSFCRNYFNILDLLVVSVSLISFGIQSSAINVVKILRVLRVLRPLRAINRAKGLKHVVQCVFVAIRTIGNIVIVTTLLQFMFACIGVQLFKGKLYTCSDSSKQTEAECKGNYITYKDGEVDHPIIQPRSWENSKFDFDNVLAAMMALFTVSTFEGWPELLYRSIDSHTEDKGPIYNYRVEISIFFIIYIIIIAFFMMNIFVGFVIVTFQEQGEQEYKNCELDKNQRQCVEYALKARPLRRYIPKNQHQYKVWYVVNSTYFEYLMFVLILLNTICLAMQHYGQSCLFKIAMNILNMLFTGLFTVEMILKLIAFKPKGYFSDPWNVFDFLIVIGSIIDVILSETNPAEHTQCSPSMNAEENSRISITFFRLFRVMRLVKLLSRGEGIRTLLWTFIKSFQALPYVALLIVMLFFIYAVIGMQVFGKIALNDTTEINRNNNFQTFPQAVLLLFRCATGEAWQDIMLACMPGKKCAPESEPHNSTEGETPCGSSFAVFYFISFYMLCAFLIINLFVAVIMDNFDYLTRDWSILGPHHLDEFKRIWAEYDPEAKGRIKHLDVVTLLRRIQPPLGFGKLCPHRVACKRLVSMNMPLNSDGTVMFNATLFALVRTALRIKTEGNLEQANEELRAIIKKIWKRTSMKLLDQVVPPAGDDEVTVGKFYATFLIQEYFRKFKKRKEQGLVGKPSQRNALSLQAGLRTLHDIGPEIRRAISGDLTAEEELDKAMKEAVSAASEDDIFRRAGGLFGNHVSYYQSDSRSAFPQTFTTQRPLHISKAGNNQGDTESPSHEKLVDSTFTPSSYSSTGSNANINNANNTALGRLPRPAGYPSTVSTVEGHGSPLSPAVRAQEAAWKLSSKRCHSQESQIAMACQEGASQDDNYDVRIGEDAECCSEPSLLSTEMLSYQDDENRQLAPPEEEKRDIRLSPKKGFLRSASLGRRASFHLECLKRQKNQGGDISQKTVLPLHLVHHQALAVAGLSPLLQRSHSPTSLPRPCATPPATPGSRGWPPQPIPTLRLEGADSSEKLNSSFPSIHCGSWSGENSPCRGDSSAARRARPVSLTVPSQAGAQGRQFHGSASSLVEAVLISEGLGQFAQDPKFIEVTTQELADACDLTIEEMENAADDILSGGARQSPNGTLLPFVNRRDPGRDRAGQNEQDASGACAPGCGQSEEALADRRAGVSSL

[4] = Selectivity ratio of IC50 for Cav1.2 to IC50 for Cav1.3
[5] = Selectivity ratio of antagonist activity at rat Cav1.3 to antagonist activity at rabbit Cav1.2 at 200 nM; type: functional
In short: as §1

[6] = target: T1, Voltage-dependent L-type calcium channel subunit alpha-1C; assay: Antagonist activity at rabbit Cav1.2 expressed in tsA201 cells assessed as inhibition of voltage pulse-induced calcium current at 200 nM by whole-cell patch-clamp recording
[7] = target: Voltage-dependent L-type calcium channel subunit alpha-1D (Rattus norvegicus) (UniProt P27732); assay: Antagonist activity at rat Cav1.3 expressed in HEK293 cells assessed as inhibition of voltage pulse-induced calcium current at 200 nM by whole-cell patch-clamp recording
[8] = target: T1, Voltage-dependent L-type calcium channel subunit alpha-1C; assay: Antagonist activity at rabbit Cav1.2 expressed in tsA201 cells assessed as inhibition of voltage pulse-induced calcium current at 1000 nM by whole-cell patch-clamp recording
[9] = Selectivity ratio of antagonist activity at rat Cav1.3 to antagonist activity at rabbit Cav1.2 at 10 nM; type: functional
In short: as §1

[10] = target: T1, Voltage-dependent L-type calcium channel subunit alpha-1C; assay: Antagonist activity at rabbit Cav1.2 expressed in tsA201 cells assessed as inhibition of voltage pulse-induced calcium current at 10 nM by whole-cell patch-clamp recording
[11] = target: Voltage-dependent L-type calcium channel subunit alpha-1D (Rattus norvegicus) (UniProt P27732); assay: Antagonist activity at rat Cav1.3 expressed in HEK293 cells assessed as inhibition of voltage pulse-induced calcium current at 10 nM by FLIPR calcium 4 assay; type: functional, cell-based; conditions: in the assay text read “by whole-cell patch-clamp recording” for “by FLIPR calcium 4 assay”
In short: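 Whole-cell patch clamp on tsA201 cells transiently cotransfected with rabbit Cav1.2 α1C or rat Cav1.3 α1D, Cavβ3 and Cavα2δ-1 (1:1:1) plus GFP. GFP cells were recorded after replating at 48 h. Bath (mM): 110 NaCl, 1 MgCl2, 10 BaCl2, 10 HEPES, 10 glucose, 20 CsCl, pH 7.4. Compound was diluted from DMSO stock and perfused. Pulses ran from -60 mV to +10 or 0 mV with tetrodotoxin at about 22 °C. Read-out was percent current inhibition.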

[12] = target: Voltage-dependent L-type calcium channel subunit alpha-1D (Rattus norvegicus) (UniProt P27732); assay: Antagonist activity at rat Cav1.3 expressed in HEK293 cells assessed as inhibition of voltage pulse-induced calcium current at 10 nM by whole-cell patch-clamp recording
[13] = Selectivity ratio of antagonist activity at rat Cav1.3 to antagonist activity at rabbit Cav1.2 at 500 nM; type: functional
In short: as §1

[14] = target: T1, Voltage-dependent L-type calcium channel subunit alpha-1C; assay: Antagonist activity at rabbit Cav1.2 expressed in tsA201 cells assessed as inhibition of voltage pulse-induced calcium current at 500 nM by whole-cell patch-clamp recording
[15] = target: Voltage-dependent L-type calcium channel subunit alpha-1D (Rattus norvegicus) (UniProt P27732); assay: Antagonist activity at rat Cav1.3 expressed in tsA201 cells assessed as inhibition of voltage pulse-induced calcium current at 500 nM by whole-cell patch-clamp recording
[16] = target: T1, Voltage-dependent L-type calcium channel subunit alpha-1C; assay: Antagonist activity at rabbit Cav1.2 expressed in HEK293 cells assessed as inhibition of voltage pulse-induced calcium current at 1000 nM by FLIPR calcium 4 assay; type: functional, cell-based

| SMILES | inhibition [1] | Selectivity ratio [2] | inhibition at 0.1 µM [3] | inhibition at 1 µM [8] | also measured |
| --- | --- | --- | --- | --- | --- |
| CCOC(=O)C1=C(C)NC(C)=C(C(=O)OCC)C1c1cccc(Cl)c1 | 59% | 1.02 | 58% | – | – |
| COCCOC(=O)C1=C(C)NC(C)=C(C(=O)OC(C)C)C1c1cccc([N+](=O)[O-])c1 (stereo unspecified) | – | – | – | – | Ratio IC50 [4]: 20 |
| CCOC(=O)C1=C(C)NC(C)=C(C(=O)OCC)C1c1ccccc1 | 41% | 0.85 | 48% | – | – |
| CCOC(=O)C1=C(C)N=C(C)/C(=C(/O)OCC)C1c1cccnc1 (stereo unspecified) | – | – | – | – | Selectivity ratio [5]: 0.56; inhibition at 0.2 µM [6]: 25%; inhibition [7]: 14% |
| CCOC(=O)C1=C(C)NC(C)=C(C(=O)OCC)C1c1cccc(C(F)(F)F)c1 | – | – | – | – | Selectivity ratio [5]: 0.99; inhibition at 0.2 µM [6]: 85%; inhibition [7]: 84% |
| CC1=C(C(=O)OC(C)(C)C)C(c2ccc([N+](=O)[O-])cc2)C(C(=O)OC(C)(C)C)=C(C)N1 | – | – | – | 36% | – |
| CCOC(=O)C1=C(C)NC(C)=C(C(=O)OCC)C1C(C)c1ccccc1 (stereo unspecified) | – | – | – | 28% | – |
| CCOC(=O)C1=C(C)N=C(C)/C(=C(/O)OCC)C1/C=C/c1ccccc1 (stereo unspecified) | – | – | – | 30% | – |
| CCOC(=O)C1=C(C)NC(C)=C(C(=O)OC)C1c1ccccc1[N+](=O)[O-] (stereo unspecified) | – | – | – | – | Selectivity ratio [9]: 0.63; inhibition at 0.01 µM [10]: 41%; inhibition [11]: 26% |
| COC(=O)C1=C(C)NC(C)=C(C(=O)OC)C1c1ccccc1[N+](=O)[O-] [NIFEDIPINE] | 46% | 0.67 | 69% | – | – |
| CCOC(=O)C1=C(CC)NC(CC)=C(C(=O)OCC)C1c1cccc([N+](=O)[O-])c1 | 37% | 0.71 | 52% | – | – |
| CCOC(=O)C1=C(C)NC(C)=C(C(=O)OCC)C1c1ccc([N+](=O)[O-])o1 | – | – | – | – | Selectivity ratio [5]: 0.95; inhibition at 0.2 µM [6]: 43%; inhibition [7]: 41% |
| CCCC1=C(C(=O)OCC)C(c2cccc([N+](=O)[O-])c2)C(C(=O)OCC)=C(CCC)N1 | 27% | 1.07 | 25% | – | – |
| CCOC(=O)C1=C(C)NC(C)=C(C(=O)OCC)C1c1ccc([N+](=O)[O-])cc1 | – | – | – | 48% | – |
| CCOC(=O)C1=C(C)NC(C)=C(C(=O)OCC)C1c1cccc([N+](=O)[O-])c1 | – | – | – | – | Selectivity ratio [9]: 1.34; inhibition [12]: 43%; inhibition at 0.01 µM [10]: 32% |
| CCOC(=O)C1=C(C)NC(C)=C(C(=O)OCC)C1c1cccc(F)c1 | 48% | 0.75 | 64% | – | – |
| CCOC(=O)C1=C(C)NC(C)=C(C(=O)OCC)C1c1ccc(OCc2ccc(Br)cc2)cc1 | – | – | – | 38% | – |
| CCOC(=O)C1=C(C)N=C(C)/C(=C(/O)OCC)C1c1ccco1 (stereo unspecified) | – | – | – | – | Selectivity ratio [5]: 0.67; inhibition at 0.2 µM [6]: 72%; inhibition [7]: 48% |
| CCOC(=O)C1=C(C)NC(C)=C(C(=O)OCC)C1c1ccc(-c2cccs2)s1 | – | – | – | 35% | – |
| CCOC(=O)C1=C(C)NC(C)=C(C(=O)OCC)C1c1cc2cc(Br)ccc2[nH]1 | – | – | – | – | Selectivity ratio [13]: 1.03; inhibition at 0.5 µM [14]: 42%; inhibition [15]: 43% |
| CCOC(=O)C1=C(C)NC(C)=C(C(=O)OC)C1c1cccc([N+](=O)[O-])c1 (stereo unspecified) [NITRENDIPINE] | 34% | 0.55 | 62% | – | – |
| CCOC(=O)C1=C(C)N=C(C)/C(=C(/O)OCC)C1c1cccc(OC)c1 (stereo unspecified) | – | – | – | – | Selectivity ratio [5]: 0.64; inhibition at 0.2 µM [6]: 69%; inhibition [7]: 44% |
| CC1=C(C(=O)OC(C)(C)C)C(c2cccc([N+](=O)[O-])c2)C(C(=O)OC(C)(C)C)=C(C)N1 | 22% | 0.69 | 32% | – | – |
| CCOC(=O)C1=C(C)NC(C)=C(C(=O)OCC)C1c1cc2cccc(C)c2nc1Cl | – | – | – | 12% | – |
| CCOC(=O)C1=C(C)NC(C)=C(C(=O)OCC)C1c1cccc(Br)c1 | 80% | 0.98 | 82% | – | – |
| CCOC(=O)C1=C(CC)NC(CC)=C(C(=O)OCC)C1c1ccc([N+](=O)[O-])cc1 | – | – | – | – | inhibition at 1 µM [16]: 58% |
| CCOC(=O)C1=C(CC)NC(C)=C(C(=O)OC)C1c1ccc([N+](=O)[O-])cc1 (stereo unspecified) | – | – | – | 28% | – |
| CCOC(=O)C1=C(C)NC(C)=C(C(=O)OC)C1c1ccc([N+](=O)[O-])cc1 (stereo unspecified) | – | – | – | 48% | – |
| CCOC(=O)C1=C(C)N(C)C(C)=C(C(=O)OCC)C1c1cccc([N+](=O)[O-])c1 | – | – | – | 35% | – |
| CCOC(=O)C1=C(CC)NC(C)=C(C(=O)OC)C1c1cccc([N+](=O)[O-])c1 (stereo unspecified) | 55% | 0.72 | 76% | – | – |
